Measured values: ChEMBL document CHEMBL5357047, “The development of thymol-isatin hybrids as broad-spectrum antibacterial agents with potent anti-MRSA activity” (RSC Med Chem, 2024)
≈ marks a conversion by molar mass, not a printed value.

Assays:
[1] = biological target: T1, 4,4'-diapophytoene synthase (Staphylococcus aureus, UniProt A9JQL9); test: Inhibition of Staphylococcus aureus CrtM
T1 sequence (A9JQL9 whole entry): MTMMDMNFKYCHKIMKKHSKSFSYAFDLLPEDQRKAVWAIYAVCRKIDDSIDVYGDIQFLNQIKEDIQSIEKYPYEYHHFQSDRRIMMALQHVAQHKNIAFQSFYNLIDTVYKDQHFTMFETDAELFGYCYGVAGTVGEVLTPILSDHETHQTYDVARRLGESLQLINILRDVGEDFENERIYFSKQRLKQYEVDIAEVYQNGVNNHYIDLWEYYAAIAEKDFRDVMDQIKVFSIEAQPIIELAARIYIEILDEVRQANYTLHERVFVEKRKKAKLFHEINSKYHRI

[2] = Cytotoxicity against mouse L929 cells assessed as reduction in cell viability measured after 72 hrs by MTT assay; type: toxicity, cell-based
Summary of the method: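 L929 cells (ATCC) grown in DMEM with 10% FBS and penicillin/streptomycin at 37 °C, 5% CO2; seeded at 5 × 10^3 cells per well and exposed to serial dilutions for 72 h, paclitaxel as positive control. MTT (5 mg mL−1), formazan dissolved in DMSO, absorbance at 490 nm; viability relative to control after blank subtraction; IC50 in μM.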

[3] = system: Escherichia coli; test: Antibacterial activity against clinically isolated Escherichia coli RBRJ005 assessed as inhibition of bacterial growth at 50 uM measured after 48 hrs by agar well diffusion method; type: functional; conditions: read-out: IZ
[4] = system: Staphylococcus aureus; test: Bactericidal activity against Staphylococcus aureus MTCC 740 assessed as inhibition of bacterial growth measured after 48 hrs by agar plate method; type: functional
Summary of the method: (§1)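 MBC: aliquots from microdilution wells without colour change subcultured on drug-free Mueller Hinton agar, 48 h at 37 °C aerobically. MBC is the lowest concentration with no visible growth. Triplicate.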

[5] = system: Enterococcus faecalis; test: Antibacterial activity against clinically isolated Enterococcus faecalis RBRJ015 assessed as inhibition of bacterial growth at 50 uM measured after 48 hrs by agar well diffusion method; type: functional; conditions: read-out: IZ
[6] = system: Acinetobacter baumannii; test: Antibacterial activity against clinically isolated Acinetobacter baumannii RBRJ027 assessed as inhibition of bacterial growth at 50 uM measured after 48 hrs by agar well diffusion method; type: functional; conditions: read-out: IZ
[7] = system: Staphylococcus aureus; test: Antibacterial activity against Methicillin-resistant Staphylococcus aureus ATCC 33591 assessed as inhibition of bacterial growth at 50 uM measured after 48 hrs by agar well diffusion method; type: functional; conditions: read-out: IZ
Summary of the method: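 Agar well diffusion on Mueller Hinton agar seeded with bacteria at 0.5 McFarland. […] Incubated 48 h at 37 °C aerobically; zone of inhibition diameter (mm) measured. Triplicate.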

[8] = system: Enterobacter cloacae; test: Antibacterial activity against clinically isolated Enterobacter cloacae RBRJ017 assessed as inhibition of bacterial growth at 50 uM measured after 48 hrs by agar well diffusion method; type: functional; conditions: read-out: IZ
[9] = system: Staphylococcus aureus; test: Antibacterial activity against clinically isolated Methicillin-resistant Staphylococcus aureus assessed as inhibition of bacterial growth measured after 48 hrs by broth microdilution method; type: functional
[10] = system: Staphylococcus aureus; test: Bactericidal activity against clinically isolated Methicillin-resistant Staphylococcus aureus assessed as inhibition of bacterial growth measured after 48 hrs by agar plate method; type: functional
[11] = system: Escherichia coli; test: Antibacterial activity against Escherichia coli MTCC 119 assessed as inhibition of bacterial growth at 50 uM measured after 48 hrs by agar well diffusion method; type: functional; conditions: read-out: IZ
[12] = system: Staphylococcus aureus; test: Antibacterial activity against clinically isolated Methicillin-resistant Staphylococcus aureus assessed as inhibition of bacterial growth at 50 uM measured after 48 hrs by agar well diffusion method; type: functional; conditions: read-out: IZ
[13] = system: Pseudomonas aeruginosa; test: Antibacterial activity against Pseudomonas aeruginosa MTCC 424 assessed as inhibition of bacterial growth at 50 uM measured after 48 hrs by agar well diffusion method; type: functional; conditions: read-out: IZ
[14] = system: Staphylococcus aureus; test: Bactericidal activity against Methicillin-resistant Staphylococcus aureus ATCC 33591 assessed as inhibition of bacterial growth measured after 48 hrs by agar plate method; type: functional; summary of the method: as §1
[15] = system: Klebsiella pneumoniae; test: Antibacterial activity against clinically isolated Klebsiella pneumoniae RBRJ024 assessed as inhibition of bacterial growth at 50 uM measured after 48 hrs by agar well diffusion method; type: functional; conditions: read-out: IZ
[16] = system: Staphylococcus aureus; test: Antibacterial activity against Staphylococcus aureus MTCC 740 assessed as inhibition of bacterial growth measured after 48 hrs by broth microdilution method; type: functional
[17] = system: Enterococcus faecalis; test: Antibacterial activity against Enterococcus faecalis MTCC 439 assessed as inhibition of bacterial growth at 50 uM measured after 48 hrs by agar well diffusion method; type: functional; conditions: read-out: IZ
[18] = system: Klebsiella pneumoniae; test: Antibacterial activity against Klebsiella pneumoniae MTCC 109 assessed as inhibition of bacterial growth at 50 uM measured after 48 hrs by agar well diffusion method; type: functional; conditions: read-out: IZ
[19] = system: Staphylococcus aureus; test: Antibacterial activity against Staphylococcus aureus MTCC 740 assessed as inhibition of bacterial growth at 50 uM measured after 48 hrs by agar well diffusion method; type: functional; conditions: read-out: IZ
[20] = system: Escherichia coli; test: Antibacterial activity against clinically isolated Escherichia coli RBRJ013 assessed as inhibition of bacterial growth at 50 uM measured after 48 hrs by agar well diffusion method; type: functional; conditions: read-out: IZ
[21] = system: Staphylococcus aureus; test: Antibacterial activity against clinically isolated Staphylococcus aureus RBRJ010 assessed as inhibition of bacterial growth at 50 uM measured after 48 hrs by agar well diffusion method; type: functional; conditions: read-out: IZ
[22] = system: Staphylococcus epidermidis; test: Antibacterial activity against Staphylococcus epidermidis MTCC 435 assessed as inhibition of bacterial growth at 50 uM measured after 48 hrs by agar well diffusion method; type: functional; conditions: read-out: IZ
[23] = system: Klebsiella pneumoniae; test: Antibacterial activity against clinically isolated Klebsiella pneumoniae RBRJ019 assessed as inhibition of bacterial growth at 50 uM measured after 48 hrs by agar well diffusion method; type: functional; conditions: read-out: IZ
[24] = system: Staphylococcus aureus; test: Antibacterial activity against Methicillin-resistant Staphylococcus aureus ATCC 33591 assessed as inhibition of bacterial growth measured after 48 hrs by broth microdilution method; type: functional
[25] = system: Staphylococcus aureus; test: Bactericidal activity against clinically isolated Staphylococcus aureus RBRJ010 assessed as inhibition of bacterial growth measured after 48 hrs by agar plate method; type: functional
Summary of the method: (§2)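 MBC: 10 μL from wells showing no INT colour change after broth microdilution subcultured on drug-free Mueller Hinton agar, 48 h at 37 °C aerobically; lowest concentration with no visible growth taken as MBC (μM). Triplicate.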

[26] = system: Staphylococcus aureus; test: Antibacterial activity against clinically isolated Staphylococcus aureus RBRJ010 assessed as inhibition of bacterial growth measured after 48 hrs by broth microdilution method; type: functional
[27] = system: Staphylococcus epidermidis; test: Antibacterial activity against Staphylococcus epidermidis MTCC 435 assessed as inhibition of bacterial growth measured after 48 hrs by broth microdilution method; type: functional
[28] = system: Staphylococcus epidermidis; test: Bactericidal activity against Staphylococcus epidermidis MTCC 435 assessed as inhibition of bacterial growth measured after 48 hrs by agar plate method; type: functional; summary of the method: as §2
[29] = Selectivity index, ratio of IC50 for cytotoxicity against mouse L929 cells to MIC for antibacterial activity against clinically isolated Methicillin-resistant Staphylococcus aureus; type: toxicity, cell-based; conditions: read-out: Selectivity Index

Compound	zone of inhibition at 50 µM [3] [mm]	MBC [4] [µM]	zone of inhibition at 50 µM [5] [mm]	zone of inhibition at 50 µM [6] [mm]	zone of inhibition at 50 µM [7] [mm]	zone of inhibition at 50 µM [8] [mm]	MIC [9] [µM]	MBC [10] [µM]	zone of inhibition at 50 µM [11] [mm]	zone of inhibition at 50 µM [12] [mm]	zone of inhibition at 50 µM [13] [mm]	zone of inhibition at 50 µM [15] [mm]	MIC [16] [µM]	zone of inhibition at 50 µM [17] [mm]	zone of inhibition at 50 µM [18] [mm]	zone of inhibition at 50 µM [19] [mm]	zone of inhibition at 50 µM [20] [mm]	zone of inhibition at 50 µM [21] [mm]	zone of inhibition at 50 µM [22] [mm]	zone of inhibition at 50 µM [23] [mm]	other results
O=P(O)(O)C(CCCc1ccc(-c2ccc(Br)cc2)cc1)S(=O)(=O)O (stereo not drawn)																					Ki [1]: 135 nM
O=P(O)(O)C(CCCc1ccc(-c2ccccc2)cc1)P(=O)(O)O																					Ki [1]: 0.2 nM
CC(=O)O[C@H]1C(=O)[C@@]2(C)[C@H]([C@H](OC(=O)c3ccccc3)[C@]3(O)C[C@H](OC(=O)[C@H](O)[C@@H](NC(=O)c4ccccc4)c4ccccc4)C(C)=C1C3(C)C)[C@]1(OC(C)=O)CO[C@@H]1C[C@@H]2O [PACLITAXEL]																					IC50 at 72 h [2]: 62.5 nM
Cc1ccc(C(C)C)c(OCc2cn(CCCN3C(=O)C(=O)c4cc(I)ccc43)nn2)c1	12.3	125 (≈ 68 µg/mL)	11.1	11.5	20.5	13.7	62.5 (≈ 34 µg/mL)	125 (≈ 68 µg/mL)	13.2	20.2	11.6	12.7	31.2 (≈ 17 µg/mL)	11.7	12.3	20.2	11.2	19	14.2	11.3	MBC [14]: 125 µM (≈ 68 µg/mL); MIC [24]: 62.5 µM (≈ 34 µg/mL)
COc1ccc2c(c1)C(=O)C(=O)N2CCCn1cc(COc2cc(C)ccc2C(C)C)nn1	17.2	125 (≈ 56.1 µg/mL)	11.3	12.3	25.3	13.5	3.9 (≈ 1.75 µg/mL)	7.8 (≈ 3.5 µg/mL)	16.5	25.1	16.4	17.6	62.5 (≈ 28 µg/mL)	12.6	17.3	25.3	15.4	23.3	15.7	18.1	MBC [25]: 31.2 µM (≈ 14 µg/mL); MBC [14]: 15.6 µM (≈ 7 µg/mL); MIC [26]: 15.6 µM (≈ 7 µg/mL); MIC [24]: 7.8 µM (≈ 3.5 µg/mL)
O=P(O)(O)C(CCCc1ccc(-c2ccccc2)cc1)S(=O)(=O)O (stereo not drawn)																					Ki [1]: 6 nM
Cc1ccc(C(C)C)c(OCc2cn(CCN3C(=O)C(=O)c4cc(C)ccc43)nn2)c1	12.7		16.3	12.7	16	14.2			17.1	16.2	11.3	15.7		14.3	16.6	18.2	11.4	21.2	19.6	15.4	MBC [25]: 62.5 µM (≈ 26.2 µg/mL); MIC [26]: 31.2 µM (≈ 13.1 µg/mL)
Cc1ccc(C(C)C)c(OCc2cn(CCN3C(=O)C(=O)c4ccccc43)nn2)c1	15.2	125 (≈ 50.6 µg/mL)	18.3	13.3	18.2	16.5	62.5 (≈ 25.3 µg/mL)	125 (≈ 50.6 µg/mL)	18.6	20.2	18.2	16.5	62.5 (≈ 25.3 µg/mL)	15.4	18.3	20.2	14.4	22.2	22.7	16.4	MIC [27]: 15.6 µM (≈ 6.31 µg/mL); MBC [25]: 31.2 µM (≈ 12.6 µg/mL); MBC [28]: 31.2 µM (≈ 12.6 µg/mL); IC50 at 72 h [2]: 250000 nM; selectivity ratio [29]: 4; MIC [26]: 15.6 µM (≈ 6.31 µg/mL)
Cc1ccc(C(C)C)c(OCc2cn(CCCN3C(=O)C(=O)c4cc(Cl)ccc43)nn2)c1	15.2	31.2 (≈ 14.1 µg/mL)	14.1	13.2	20.5	15.7	31.2 (≈ 14.1 µg/mL)	62.5 (≈ 28.3 µg/mL)	14.2	21.3	13.3	14.8	15.6 (≈ 7.07 µg/mL)	14.2	14.3	22.1	15.5	21.2	18.2	15.1	MBC [25]: 31.2 µM (≈ 14.1 µg/mL); MBC [14]: 125 µM (≈ 56.6 µg/mL); IC50 at 72 h [2]: 125000 nM; selectivity ratio [29]: 4; MIC [26]: 15.6 µM (≈ 7.07 µg/mL); MIC [24]: 62.5 µM (≈ 28.3 µg/mL)
Cc1ccc(C(C)C)c(OCc2cn(CCCN3C(=O)C(=O)c4cc(F)ccc43)nn2)c1	16.2	15.6 (≈ 6.81 µg/mL)	15.3	14.7	20.3	15.3	15.6 (≈ 6.81 µg/mL)	31.2 (≈ 13.6 µg/mL)	15.2	22.2	16	14.3	7.8 (≈ 3.4 µg/mL)	16.4	15.2	24.1	16.2	23.2	16.2	15.4	MBC [25]: 15.6 µM (≈ 6.81 µg/mL); MBC [14]: 125 µM (≈ 54.6 µg/mL); IC50 at 72 h [2]: 31200 nM; selectivity ratio [29]: 2; MIC [26]: 7.8 µM (≈ 3.4 µg/mL); MIC [24]: 62.5 µM (≈ 27.3 µg/mL)
Cc1ccc(C(C)C)c(OCc2cn(CCCN3C(=O)C(=O)c4cc(Br)ccc43)nn2)c1	15.4	62.5 (≈ 31.1 µg/mL)	12.2	11.2	21.5	14.2	31.2 (≈ 15.5 µg/mL)	62.5 (≈ 31.1 µg/mL)	14.1	21.2	11.4	13.3	31.2 (≈ 15.5 µg/mL)	12.1	14.3	21.2	15.5	19.3	17.2	13.2	MBC [14]: 125 µM (≈ 62.2 µg/mL); MIC [24]: 62.5 µM (≈ 31.1 µg/mL)
